bCat nuc transl – beta-catenin nuclear translocation modulation | AID 1665 | 190,000 compounds, 0.3% hits | nuclear translocation activity, % at 5 µM | HeLa beta-catenin nuclear translocation, immunofluorescence imaging;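 active means nuclear translocation activity above 50% at 5 µM, with a well cell count of 50 or more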;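 further: per-cell ratio of nuclear to cytoplasmic median beta-catenin stain intensity; plate controls were DMSO negative control for no effect and GSK-3 inhibitor IX positive control for full effect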
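System: Human HeLa cells, endogenous beta-catenin | Compound dosing: 5 µM primary, 0.02–20 µM confirmation | Timing: 24 h compound exposure at 37°C, 5% CO2 | Measured by: Fluorescence imaging of beta-catenin antibody stain plus DAPI | Read-out basis: % activation of per-cell nuclear versus cytoplasmic median beta-catenin signal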
CHOP inh – blocks CHOP induction under ER stress | CHO-K1 CHOP-promoter luciferase, tunicamycin-induced, 15-18 h | inhibition, % at 10 µM | 220,000 compounds, 3.8% hits | AID 2732;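 active means compounds that reduced the stress-induced luciferase reporter signal by more than about 70% of percent inhibition, limit read from the data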;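 further: 0% = tunicamycin plus vehicle and 100% = wells without tunicamycin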
MT stabilize HCS – microtubule stabilization, imaging screen. HeLa tubulin immunostaining HCS, 24 h; share of cells brighter than vehicle mean+2SD. % tubulin-high responders, % at 10 µM. 200,000 compounds, 0.83% hits;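 active means plate Z-score above 3 for both tubulin-high and condensed-nucleus cell shares, with cell loss under 80%, at 10 µM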;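 further: anti alpha tubulin signal scored within the nucleus-defined area of each cell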
Lmaj promast – inhibitors of Leishmania major promastigote growth. Leishmania major promastigotes, resazurin fluorescence viability. inhibition, % at 10 µM. 200,000 compounds, 9% hits. AID 1063; in the data active means inhibition above about 50%;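 further: promastigotes grown with compound for 44 hours at 28 °C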
Dynein transport – dynein cargo transport inhibition; 3617.4 mouse cells, GR-EGFP nuclear translocation imaging; test concentration mostly 20 µM; stimulated with dexamethasone, 1 µM; stronger effect = lower value; z-score, hits read low; 220,000 compounds, 0.47% hits;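 active means plate z-score of nuclear minus cytoplasmic receptor signal below a set negative limit, without overly bright fluorescence or cell loss, cut at about -3.5 in these data, passing the limit was not always enough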;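 further: z-score of nuclear minus cytoplasmic ring GR-EGFP intensity difference per well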
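Buffer or medium: Induction medium lacking tetracycline, stripped serum | Also added: Dexamethasone agonist, 1.0 µM final, for 30 min | Timing: 48 h induction, 1 h compound, 30 min dex at 37 °C | Detection: Formaldehyde fixation, Hoechst nuclear stain, 10x automated fluorescence imaging | Measure: Nuclear versus cytoplasmic GR-EGFP signal, averaged per well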
Autophagy HCS – alters autophagy in cells; calls only at 10 µM (by protocol); AID 463193; MEF GFP-LC3 puncta imaging; test concentration mostly 10 µM; 190,000 compounds, 0.98% hits;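 active means percentage of spot-positive cells more than 3 SD above its plate mean, without a fluorescence outlier flag or 80% toxicity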;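 further: spot-positive cell cutoff set from DMSO-treated cells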
Numbers without * were called inactive; i = inactive; . = not tested or not shown; + = active, no number. Sampled rows, rich in hits. Any-hit rate of the full collection: about 12%.

SMILES	bCat nuc transl	CHOP inh	MT stabilize HCS	Lmaj promast	Dynein transport	Autophagy HCS
COc1cc2c(cc1OC)-c1nnc(-c3ccco3)n1C1(CCCC1)C2	-1.8	27.5	4.4	57.5*	-0.26	i
CC(C)(C)C1CCC(=NNc2nc3ccccc3[nH]2)CC1 (centres undefined)	1.1	-2.5	5.7	85.5*	-0.376	i
CCCNC(=S)Nc1cccc(C(F)(F)F)c1	0.0	19.1	5.8	71.3*	0.563	i
CC1=C(C(=O)Nc2ccc([N+](=O)[O-])cc2)C(c2cccc(C(F)(F)F)c2)NC(=S)N1c1ccccc1 (centres undefined)	-4.8	66.6	3.2	38.4	-0.47	i
O=C(O)c1ccc(N2CCCCC2)cc1	.	-11.3	3.9	-8.9	-0.05	i
O=C(Nc1ccc(Cl)cc1)Nc1nc(-c2sccc2Br)cs1	-3.0	68.3	1.7	39.7	0.391	i
CCOc1ccccc1C(=O)NC(C)c1ccc2c(c1)OCO2 (centres undefined)	20.1	-3.9	42.2*	1.4	2	i
CCOc1ccc(NC(=O)CCC(=O)c2ccc(-c3ccccc3)cc2)cc1	0.3	7.2	1.6	50.5*	-0.349	i
COc1ccc(C=C(c2nc3ccccc3s2)c2nc3ccccc3s2)cc1O	4.8	0.3	9.5	99.2*	0.528	i
CCN(C(=O)CN1CCN(S(=O)(=O)c2cc(Cl)ccc2Cl)CC1)c1c(N)n(Cc2ccccc2)c(=O)[nH]c1=O	0.4	23.6	3.4	39.0	-0.136	i
CNC(=S)N(Cc1cc2cc(C)cc(C)c2[nH]c1=O)C1CCCC1	-1.1	11.8	1.8	60.1*	1.38	i
O=C(CN1CCCCC1)Nc1ccccc1Oc1ccccc1	0.1	7.1	.	.	0.139	.
CCCCN(C(=O)CSc1nnc(Nc2ccccc2)s1)c1c(N)n(CCC)c(=O)[nH]c1=O	-1.1	8.0	2.0	0.0	0.248	i
Cc1nc(=S)c2c([nH]1)-c1ccccc1CC21CCCCC1	-3.9	-26.2	.	.	-0.694	.
C/C(=N\Nc1ccc(F)cc1)c1ccncc1	-0.4	-10.5	2.9	84.4*	-0.0374	i
O=C(COC(=O)c1cn(-c2ccccc2)nc1-c1ccccc1)Nc1ncc(Cl)cc1Cl	0.7	77.3*	.	.	0.354	.
O=S(=O)(c1ccc(F)cc1)N1CCN(c2ccc(-c3ccccc3)nn2)CC1	-0.7	-37.2	7.0	-7.9	-0.375	i
O=C(/C=C/c1ccc(Cl)cc1)N1CCN(c2ncccn2)CC1	-1.3	-5.7	1.4	-5.7	-0.495	i
CCC(C)Oc1ccccc1C1CC(=O)NC2=C1C(=O)CCC2 (centres undefined)	10.3	.	60.2*	-4.8	0.0184	i
COc1ccc(N(CC(=O)Nc2cccc(N(C)S(C)(=O)=O)c2)S(=O)(=O)c2ccc(C)cc2)cc1	-0.7	40.8	3.4	66.6*	0.914	i
CC1CCc2c(sc(NC(=O)CCCn3cnc([N+](=O)[O-])n3)c2C(N)=O)C1 (centres undefined)	-2.7	40.0	4.8	92.3*	0.168	i
CC1CCC(C(C)C)C(OCC(O)CN2CCCC(C)C2)C1 (centres undefined)	-5.9	20.5	2.4	92.1*	-0.969	i
COc1ccc(NC(=S)Nc2ccccc2SC)c(OC)c1	-2.6	6.6	1.8	6.7	-1.18	i
Cc1ccc(/C=C/C(=O)N2CCC(Cc3ccccc3)CC2)cc1	-1.1	86.8*	1.4	42.6	-0.899	i
CCc1cccc(N=c2c([N+](=O)[O-])nn(-c3ccc(Cl)cc3)n2O)c1	-1.1	58.6	2.0	37.3	1.36	i
SMILES	bCat nuc transl	CHOP inh	MT stabilize HCS	Lmaj promast	Dynein transport	Autophagy HCS
O=C(Oc1c(CN2CCOCC2)cc(Cl)c2cccnc12)c1ccccc1F	-0.7	66.6	4.7	100.6*	-0.763	i
O=C(O)CCS(=O)(=O)c1nc(-c2cccs2)cc(C(F)(F)F)n1	-2.5	-42.4	1.8	2.0	-0.173	i
Cc1cccc(OCCOCCN2CCOCC2)c1C	-2.8	-13.9	5.2	87.7*	-0.559	i
CSc1ccc(-c2nc(CN3CCCCC3c3cccnc3)c(C)o2)cc1 (centres undefined)	4.3	39.5	4.0	50.8*	-0.853	i
CCOC(=O)c1nn(-c2ccc(C)c(C)c2)c(=O)c2c(N)scc12	8.4	92.4*	3.3	47.6	0.56	i
Cc1ccc(Cl)cc1N1CCN(S(=O)(=O)c2ccc3[nH]c(=O)c(=O)[nH]c3c2)CC1	-0.3	-4.1	2.9	-1.8	0.585	i
Cc1ccnc(NS(=O)(=O)c2ccc(NC(=O)CSc3nc(-c4ccccc4)cc(=O)[nH]3)cc2)n1	0.2	7.3	2.3	93.7*	-0.237	i
COC(=O)c1ccc(Oc2cc(C)nc(NCc3ccccc3)n2)cc1	-6.7	11.9	4.6	13.0	-0.0392	i
COc1cccc(/C=N/NC(=O)CCn2c3ccccc3c3ccccc32)c1	-0.3	89.1*	2.6	-3.3	0.218	i
COc1ccc2cc3cc(C(=O)NCC4CCCO4)oc3nc2c1 (centres undefined)	.	16.3	2.5	79.3*	-0.0849	i
O=C1NN(c2ccccc2)C(=O)/C1=C\c1ccc(-c2cc([N+](=O)[O-])ccc2O)o1	-1.5	-24.0	1.8	-11.0	-0.277	i
COc1ccc(-n2cnc3scc(-c4ccc(OC)c(OC)c4)c3c2=O)cc1	-2.0	75.8*	4.9	-4.9	-1.59	i
Cc1ccc2nc(-c3ccc(SCC(=O)O)nc3)[nH]c2c1	-6.9	36.5	6.0	1.0	1.3	i
O=C(N/N=C/C=C/c1ccccc1[N+](=O)[O-])c1ccncc1	0.7	-6.3	.	.	-0.103	.
Cc1ccc2[nH]c3c(=O)n(CCCN4CCN(C)CC4)cnc3c2c1	-0.2	-0.1	2.4	-3.3	-2.01	i
Fc1ccccc1COc1ccc(Br)cc1CNCc1cccnc1	-0.2	16.2	3.1	36.7	1.5	i
Cc1cccc(OCC(O)Cn2c(-n3nc(C)cc3C)nc3c2c(=O)[nH]c(=O)n3C)c1 (centres undefined)	-4.1	72.9*	6.3	7.0	-0.819	i
Cc1ccc2[nH]c(-c3cccc(F)c3)cc(=O)c2c1	.	-40.5	26.7*	1.6	0.125	i
O=C(/C=C/c1ccccc1Cl)N(Cc1ccc(Cl)cc1)C1CCS(=O)(=O)C1 (centres undefined)	-1.0	21.7	1.5	79.4*	-0.145	i
Cc1oc(-c2ccc(Cl)cc2)nc1CN1CCCC(C(=O)NCc2cccnc2)C1 (centres undefined)	-0.9	52.6	5.5	-2.7	0.138	i
O=c1c2cc(N3CCOCC3)ccc2[nH]c(=S)n1CCCN1CCN(c2ccccc2F)CC1	0.1	33.3	4.8	2.4	0.134	i
CN(C)c1ccc(/C=C2/C(=O)N(c3ccc([N+](=O)[O-])cc3)N=C2N2CCOCC2)cc1	-2.5	27.3	1.2	-5.3	-0.00268	i

Bioassay records (PubChem)
